Results on one molecule are retold here after ChEMBL document CHEMBL1944603, “An efficient synthesis of highly functionalized novel chromeno[4,3-b]pyrroles and indolizino[6,7-b]indoles as potent antimicrobial and antioxidant agents” (2012).

In brackets after ≈: the same amount, converted by molar mass.

One test relates to Radical scavenging activity. Briefly: Antioxidant activity assessed as DPPH free radical scavenging activity at 50 ug by spectrophotometer. The test is classed as functional. Put shortly: (§1)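 DPPH radical scavenging measured spectrophotometrically by Blois's method at 50, 500 and 1000 µg. Absorbance read at 517 nm. Percent scavenging is the absorbance decrease at 517 nm relative to the absorbance of DPPH solution without test compound. L-ascorbic acid as standard.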
For orientation: DPPH is a stable violet radical that fades when it is reduced.
Turning to `COC(=O)[C@]12Cc3c([nH]c4ccccc34)[C@@H](c3ccc(Cl)cc3)N1[C@@H]1c3c(ccc4ccccc34)OC[C@@H]1C2`, the Activity was 26%.

Another test relates to Bacillus subtilis. Briefly: Antimicrobial activity against Bacillus subtilis at 25 ug/ml by agar diffusion assay. It counts as functional. In outline:
(§2)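 Agar diffusion assay in duplicate against the human bacterial pathogens; tetracycline as reference control.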
In general terms: Agar diffusion results depend on both activity and mobility in agar.
Turning to `COC(=O)[C@]12Cc3c([nH]c4ccccc34)[C@@H](c3ccc(Cl)cc3)N1[C@@H]1c3c(ccc4ccccc34)OC[C@@H]1C2`, the inhibition zone (IZ) stood at 12 mm.

Another test relates to Bacillus subtilis. Briefly: Antimicrobial activity against Bacillus subtilis at 50 ug/ml by agar diffusion assay. The test is classed as functional. Put shortly: as §2
In turn, `COC(=O)[C@]12Cc3c([nH]c4ccccc34)[C@@H](c3ccc(Cl)cc3)N1[C@@H]1c3c(ccc4ccccc34)OC[C@@H]1C2` registered an inhibition zone (IZ) of 18 mm.

In the next test the test system is Bacillus subtilis. Briefly: Antimicrobial activity against Bacillus subtilis at 75 ug/ml by agar diffusion assay. The test is classed as functional. In outline: as §2
Molecule `COC(=O)[C@]12Cc3c([nH]c4ccccc34)[C@@H](c3ccc(Cl)cc3)N1[C@@H]1c3c(ccc4ccccc34)OC[C@@H]1C2` showed an inhibition zone (IZ) of 21 mm.

The next test deals with Bacillus subtilis. Briefly: Antimicrobial activity against Bacillus subtilis at 100 ug/ml by agar diffusion assay. It counts as functional. Put shortly:
as §2
Take `COC(=O)[C@]12Cc3c([nH]c4ccccc34)[C@@H](c3ccc(Cl)cc3)N1[C@@H]1c3c(ccc4ccccc34)OC[C@@H]1C2`: the inhibition zone (IZ) worked out at 26 mm.

A further test has as its system Staphylococcus aureus. Briefly: Antimicrobial activity against Staphylococcus aureus at 25 ug/ml by agar diffusion assay. The test is classed as functional. In outline:
as §2
The molecule `COC(=O)[C@]12Cc3c([nH]c4ccccc34)[C@@H](c3ccc(Cl)cc3)N1[C@@H]1c3c(ccc4ccccc34)OC[C@@H]1C2` registered an inhibition zone (IZ) of 14 mm.

A further test deals with Staphylococcus aureus. Briefly: Antimicrobial activity against Staphylococcus aureus at 50 ug/ml by agar diffusion assay. The test is classed as functional. In outline: as §2
For `COC(=O)[C@]12Cc3c([nH]c4ccccc34)[C@@H](c3ccc(Cl)cc3)N1[C@@H]1c3c(ccc4ccccc34)OC[C@@H]1C2`, the inhibition zone (IZ) is 17 mm.

A further test deals with Staphylococcus aureus. Briefly: Antimicrobial activity against Staphylococcus aureus at 75 ug/ml by agar diffusion assay. It counts as functional. In outline: as §2
For `COC(=O)[C@]12Cc3c([nH]c4ccccc34)[C@@H](c3ccc(Cl)cc3)N1[C@@H]1c3c(ccc4ccccc34)OC[C@@H]1C2`, the inhibition zone (IZ) came to 20 mm.

In another test the test system is Staphylococcus aureus. Briefly: Antimicrobial activity against Staphylococcus aureus at 100 ug/ml by agar diffusion assay. The test is classed as functional. In outline: as §2
On to `COC(=O)[C@]12Cc3c([nH]c4ccccc34)[C@@H](c3ccc(Cl)cc3)N1[C@@H]1c3c(ccc4ccccc34)OC[C@@H]1C2`, for which the inhibition zone (IZ) was found to be 28 mm.

For a further test, the system named is Pseudomonas aeruginosa. Briefly: Antimicrobial activity against Pseudomonas aeruginosa at 25 ug/ml by agar diffusion assay. The test is classed as functional. Put shortly: as §2
As to `COC(=O)[C@]12Cc3c([nH]c4ccccc34)[C@@H](c3ccc(Cl)cc3)N1[C@@H]1c3c(ccc4ccccc34)OC[C@@H]1C2`, the inhibition zone (IZ) stood at 12 mm.

In a further test the test system is Pseudomonas aeruginosa. Briefly: Antimicrobial activity against Pseudomonas aeruginosa at 50 ug/ml by agar diffusion assay. It counts as functional. Put shortly:
as §2
Consider `COC(=O)[C@]12Cc3c([nH]c4ccccc34)[C@@H](c3ccc(Cl)cc3)N1[C@@H]1c3c(ccc4ccccc34)OC[C@@H]1C2`, for which the inhibition zone (IZ) amounted to 16 mm.

The subject of another test is Pseudomonas aeruginosa. Briefly: Antimicrobial activity against Pseudomonas aeruginosa at 75 ug/ml by agar diffusion assay. It counts as functional. In outline:
as §2
`COC(=O)[C@]12Cc3c([nH]c4ccccc34)[C@@H](c3ccc(Cl)cc3)N1[C@@H]1c3c(ccc4ccccc34)OC[C@@H]1C2` showed an inhibition zone (IZ) of 20 mm.

In the next test the test system is Pseudomonas aeruginosa. Briefly: Antimicrobial activity against Pseudomonas aeruginosa at 100 ug/ml by agar diffusion assay. It counts as functional. Put shortly:
as §2
The molecule `COC(=O)[C@]12Cc3c([nH]c4ccccc34)[C@@H](c3ccc(Cl)cc3)N1[C@@H]1c3c(ccc4ccccc34)OC[C@@H]1C2` displayed an inhibition zone (IZ) of 26 mm.

The next test relates to Klebsiella pneumoniae. Briefly: Antimicrobial activity against Klebsiella pneumoniae at 25 ug/ml by agar diffusion assay. The test is classed as functional. Put shortly:
as §2
`COC(=O)[C@]12Cc3c([nH]c4ccccc34)[C@@H](c3ccc(Cl)cc3)N1[C@@H]1c3c(ccc4ccccc34)OC[C@@H]1C2`: the inhibition zone (IZ) was found to be 11 mm.

The subject of another test is Klebsiella pneumoniae. Briefly: Antimicrobial activity against Klebsiella pneumoniae at 50 ug/ml by agar diffusion assay. It counts as functional. Put shortly: as §2
Molecule `COC(=O)[C@]12Cc3c([nH]c4ccccc34)[C@@H](c3ccc(Cl)cc3)N1[C@@H]1c3c(ccc4ccccc34)OC[C@@H]1C2` came in with an inhibition zone (IZ) of 15 mm.

In another test the test system is Klebsiella pneumoniae. Briefly: Antimicrobial activity against Klebsiella pneumoniae at 75 ug/ml by agar diffusion assay. The test is classed as functional. Put shortly: as §2
`COC(=O)[C@]12Cc3c([nH]c4ccccc34)[C@@H](c3ccc(Cl)cc3)N1[C@@H]1c3c(ccc4ccccc34)OC[C@@H]1C2`: the inhibition zone (IZ) is 22 mm.

In a further test the test system is Klebsiella pneumoniae. Briefly: Antimicrobial activity against Klebsiella pneumoniae at 100 ug/ml by agar diffusion assay. It counts as functional. Put shortly: as §2
The molecule `COC(=O)[C@]12Cc3c([nH]c4ccccc34)[C@@H](c3ccc(Cl)cc3)N1[C@@H]1c3c(ccc4ccccc34)OC[C@@H]1C2` yielded an inhibition zone (IZ) of 25 mm.

The next test concerns Fusarium oxysporum. Briefly: Antifungal activity against Fusarium oxysporum. The test is classed as functional. Put shortly: (§3)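 Agar diffusion assay in duplicate against the plant fungal pathogens; read-out as minimum inhibitory concentration (MIC); carbendazim as reference control.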
A word on the MIC: it is the lowest concentration found to suppress growth. Low values mean greater potency, high ones weaker potency. On to `COC(=O)[C@]12Cc3c([nH]c4ccccc34)[C@@H](c3ccc(Cl)cc3)N1[C@@H]1c3c(ccc4ccccc34)OC[C@@H]1C2`, for which the MIC was 90 µg/mL (≈ 168 µM).

In a further test the test system is Macrophomina phaseolina. Briefly: Antifungal activity against Macrophomina phaseolina. The test is classed as functional. Put shortly:
as §3
The molecule `COC(=O)[C@]12Cc3c([nH]c4ccccc34)[C@@H](c3ccc(Cl)cc3)N1[C@@H]1c3c(ccc4ccccc34)OC[C@@H]1C2` showed a minimum inhibitory concentration (MIC) of 105 µg/mL (≈ 196 µM).

Another test concerns Radical scavenging activity. Briefly: Antioxidant activity assessed as DPPH free radical scavenging activity at 500 ug by spectrophotometer. The test is classed as functional. Put shortly:
as §1
`COC(=O)[C@]12Cc3c([nH]c4ccccc34)[C@@H](c3ccc(Cl)cc3)N1[C@@H]1c3c(ccc4ccccc34)OC[C@@H]1C2`: the Activity was 44%.

Another test deals with Radical scavenging activity. Briefly: Antioxidant activity assessed as DPPH free radical scavenging activity at 1000 ug by spectrophotometer. The test is classed as functional. In outline:
as §1
For the molecule `COC(=O)[C@]12Cc3c([nH]c4ccccc34)[C@@H](c3ccc(Cl)cc3)N1[C@@H]1c3c(ccc4ccccc34)OC[C@@H]1C2`, the Activity turned out to be 75%.
